We go through 13 compounds from ChEMBL document CHEMBL1671844, “Structure guided development of potent reversibly binding penicillin binding protein inhibitors” (ACS Med Chem Lett, 2011).

The structures appear in SMILES notation.

A word on the IC50: it is the concentration needed to halve the response being measured. Low readings indicate greater potency, high ones weaker potency. The Ki is a measure of affinity in units of concentration, obtained from inhibition or displacement. High values mean a looser hold on the target, low ones a stronger hold on the target.

Experiment [1] concerns the target D-alanyl-D-alanine carboxypeptidase (Actinomadura sp. R39, UniProt P39045). Put plainly: Inhibition of Actinomadura R39 PBP after 60 mins.
In experiment [2] the target is D-alanyl-D-alanine carboxypeptidase (Actinomadura sp. R39) (UniProt P39045). Description: Inhibition of Actinomadura R39 PBP assessed as residual activity at 100 uM after 60 mins. An outline of the steps:
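Percentage residual activity of R39 measured with compound at 100 μM, in triplicate.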

Chain of D-alanyl-D-alanine carboxypeptidase (Actinomadura sp. R39) (P39045 whole entry): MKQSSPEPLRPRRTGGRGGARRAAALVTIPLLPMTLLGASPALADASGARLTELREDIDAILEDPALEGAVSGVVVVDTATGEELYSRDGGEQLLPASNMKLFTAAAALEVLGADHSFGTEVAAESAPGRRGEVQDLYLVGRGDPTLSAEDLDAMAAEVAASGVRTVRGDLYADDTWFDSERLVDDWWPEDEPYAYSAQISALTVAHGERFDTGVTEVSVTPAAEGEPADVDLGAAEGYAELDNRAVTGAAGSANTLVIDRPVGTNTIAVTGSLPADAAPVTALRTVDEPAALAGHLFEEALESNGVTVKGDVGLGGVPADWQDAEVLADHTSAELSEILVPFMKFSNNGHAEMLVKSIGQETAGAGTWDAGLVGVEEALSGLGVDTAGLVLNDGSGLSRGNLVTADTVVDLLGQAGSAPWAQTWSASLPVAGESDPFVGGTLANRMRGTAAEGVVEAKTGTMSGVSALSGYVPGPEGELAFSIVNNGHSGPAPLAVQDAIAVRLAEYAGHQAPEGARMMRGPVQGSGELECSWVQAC
Chain of D-alanyl-D-alanine carboxypeptidase (P39045 whole entry): as above

Consider `C[C@@H](NC(=O)c1ccccc1-c1ccccc1)B(O)O`, for which half-maximal inhibition in experiment [1] (IC50) required 1310 nM. Moreover, the Activity in experiment [2] came out at 5%.

Take `C[C@@H](NC(=O)c1c(F)cccc1-c1ccccc1)B(O)O`: the IC50 in experiment [1] is 270 nM. Further, the Activity in experiment [2] was determined as 0%.

Consider `C[C@@H](NC(=O)c1ccccc1NS(=O)(=O)c1ccccc1)B(O)O`, for which the IC50 in experiment [1] was 370 nM. In experiment [2], the Activity amounted to 3%.

In experiment [1], `C[C@@H](NC(=O)c1ccccc1C(c1ccccc1)c1ccccc1)B(O)O` came in with an IC50 of less than 80 nM and a Ki of 63 nM. Also, in experiment [2], the Activity was 1%.

In experiment [1], `C[C@H](NC(=O)c1ccccc1Cc1ccccc1)B(O)O` showed an IC50 of 7200 nM. Also, the Activity in experiment [2] was found to be 16%.

`C[C@H](NC(=O)c1c(F)cccc1F)B(O)O` gave an IC50 in experiment [1] of 3300 nM. The Activity in experiment [2] was 3%.

In turn, `C[C@@H](NC(=O)c1ccc2sccc2c1)B(O)O` gave an IC50 in experiment [1] of 2200 nM. In addition, the Activity in experiment [2] came out at 8%.

`C[C@@H](NC(=O)c1ccc2ccccc2c1)B(O)O` yielded a 50% inhibitory concentration (IC50) in experiment [1] of 14000 nM. Moreover, in experiment [2], the Activity stood at 19%.

`CC(C)c1ccccc1C(=O)N[C@H](C)B(O)O` returned an IC50 in experiment [1] of 59000 nM. In addition, the Activity in experiment [2] worked out at 36%.

Turning to `C[C@@H](NC(=O)c1c(F)cccc1F)B(O)O`, in experiment [1], the IC50 is 500 nM. Further, the Activity in experiment [2] was 0%.

For the compound `C[C@@H](NC(=O)c1c(Cl)cccc1Cl)B(O)O`, the IC50 in experiment [1] was found to be 4200 nM. In addition, in experiment [2], the Activity is 3%.

In experiment [1], `C[C@@H](NC(=O)c1ccccc1C(=O)c1ccc2ccccc2c1)B(O)O` yielded a 50% inhibitory concentration (IC50) of 80 nM and a Ki of 105 nM. Also, the Activity in experiment [2] was determined as 0%.

On to `C[C@@H](NC(=O)c1ccccc1Cc1ccccc1)B(O)O`, for which 1800 nM corresponded to half-maximal inhibition in experiment [1] (IC50). Besides, the Activity in experiment [2] amounted to 5%.
